Measurements published in ChEMBL document CHEMBL5038583, “Highly Potent and Selective Butyrylcholinesterase Inhibitors for Cognitive Improvement and Neuroprotection” (J Med Chem, 2021).
Calls of active or inactive are those of the source. The rule behind the calls is not given here.

What was measured:
[1] = system: Mus musculus; test: Antialzheimer activity in ICR mouse assessed as reduction in scopolamine-induced cognitive impairment at 30 mg/kg, ig administered for 10 consecutive days by Morris water maze test; type: functional, organism-based; conditions: time 10.0 day
Outline: (§1)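 Male ICR mice (8−10 weeks, 18−20 g), n = 8 per group. Compound at 15 or 30 mg/kg intragastric in DMSO/saline (10:90), given 30 min before scopolamine 3 mg/kg i.p., for 10 consecutive days; tacrine 15 mg/kg as reference. Morris water maze: 5 days of training, probe trial on day 6 with platform removed. Escape latency and trajectory recorded; mean ± SD.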

[2] = MRT (0 to infinity) in overnight fasted Sprague-Dawley rat at 10 mg/kg, po measured upto 1440 mins by LC/MS/MS analysis; type: ADME, organism-based; conditions: in vivo
Outline: (§2)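 Male SD rats (180−220 g), n = 8 per route, fasted overnight with water available. Single 10 mg/kg dose p.o. or i.v. in DMSO/PEG400/saline (10:80:10). Retro-orbital blood taken into heparinized tubes at 1–1440 min. Plasma precipitated with methanol containing theophylline internal standard, then LC/MS/MS against a blank-plasma standard curve. Parameters from noncompartmental extravascular analysis; mean ± SD.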

[3] = Ratio of Cmax in brain to plasma of ICR mouse at 10 mg/kg, po measured upto 240 mins; type: ADME, organism-based
Outline: (§3)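 ICR mice given 10 mg/kg orally in 5% DMSO/40% PEG400/55% saline (1 mg/mL). Blood (retro-orbital) and brain collected at 30, 60, 120 and 240 min. Brain homogenized in 2 volumes PBS, extracted with ethyl acetate, dried and reconstituted in mobile phase. Plasma processed as in the rat study; LC/MS/MS. Brain/plasma ratios from exposures, AUC(B) vs AUC(P).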

[4] = Hepatotoxicity in ICR mouse assessed as morphological changes in liver at 1 g/kg, ig administered daily for 14 days analysed after 22 hrs post-administration by hematoxylin and eosin staining based analysis; type: toxicity, tissue-based; conditions: in vivo, po, 1000 mg/kg, 336 h, time 14 day
Outline: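 Liver from male mice taken 22 h after compound or vehicle; hematoxylin−eosin staining, viewed at ×100.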

[5] = system: HepG2; test: Cytotoxicity against human HepG2 cells assessed as reduction in cell viability incubated for 24 hrs by MTT assay; type: functional, cell-based; conditions: HepG2, 24 h
Outline: (§4)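 Cells seeded at 1 × 10⁴/well in DMEM with 10% FBS and left overnight, then given compound (DMSO stock diluted in DMEM) for 24 h at 37 °C. MTT added for 4 h, formazan dissolved in DMSO, absorbance read at 492 nm. Viability taken as OD treated/OD DMEM × 100%; IC50 from three independent experiments, mean SD.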

[6] = Ratio of drug concentration in brain to plasma of ICR mouse at 10 mg/kg, po measured after 1 hrs; type: ADME, organism-based; outline: as §3
[7] = Effective permeability of the compound in pH 7.4 PBS/EtOH (70:30) at 100 ug/ml incubated for 18 hrs by PAMPA-BBB assay; type: ADME; conditions: dose 100 µg/ml, read-out: Peff
Outline: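 PAMPA-BBB with porcine brain lipid in dodecane (20 mg/mL) on PVDF filter. Donor holds compound at 100 μg/mL final (from 5 mg/mL DMSO stock) in PBS pH 7.4/EtOH 70:30; acceptor holds the same buffer. Incubated 18 h at 25 °C; donor and acceptor concentrations by UV at five wavelengths. Four wells, at least three runs, nine permeability standards; mean ± SD.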

[8] = system: Mus musculus; test: Anti-alzheimer activity in amyloid beta(1 to 42)-induced ICR mouse model of cognitive impairment assessed as enhanced alternation performance by measuring total number of arm entries at 15 mg/kg, ig administered at days 2 to 14 and measured on day 15 by Y-maze test; type: functional
Outline: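 Oligomerized Aβ1-42 (10 μg per mouse, icv) given on day 1; saline icv for sham. Dosing 15 mg/kg ig on days 2−14 (donepezil as positive control), n = 8. Spontaneous alternation read on day 15 in a three-arm grey PVC Y maze, arms at 120°. Mean SD.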

[9] = Tmax in overnight fasted Sprague-Dawley rat at 10 mg/kg, iv measured upto 1440 mins by LC/MS/MS analysis; type: ADME, organism-based; conditions: in vivo; outline: as §2
[10] = Oral bioavailability in overnight fasted Sprague-Dawley rat at 10 mg/kg measured upto 1440 mins by LC/MS/MS analysis; type: ADME, organism-based; conditions: in vivo; outline: as §2
[11] = system: Plasma; test: Increase in ghrelin levels in ICR mouse plasma assessed as inhibition of BChE; type: functional, cell-free
[12] = system: Mus musculus; test: Antialzheimer activity in scopolamine-induced ICR mouse model of cognitive impairment assessed as reduction in escape latency at 30 mg/kg, ig administered for 10 consecutive days by Morris water maze test; type: functional, organism-based; outline: as §1
[13] = Ratio of drug concentration in brain to plasma of ICR mouse at 10 mg/kg, po measured after 0.5 hrs; type: ADME, organism-based; outline: as §3
[14] = AUC (0 to infinity) in overnight fasted Sprague-Dawley rat at 10 mg/kg, iv measured upto 1440 mins by LC/MS/MS analysis; type: ADME, organism-based; design: route intravenous, dose 10 mg/kg, time <=1440; conditions: in vivo, 24 h; outline: as §2
[15] = Cmax in ICR mouse brain at 10 mg/kg, po measured upto 240 mins; type: ADME, organism-based; design: route oral, dose 10 mg/kg, time <=240; outline: as §3
[16] = Tmax in overnight fasted Sprague-Dawley rat at 10 mg/kg, po measured upto 1440 mins by LC/MS/MS analysis; type: ADME, organism-based; conditions: in vivo, 24 h; outline: as §2
[17] = system: Mus musculus; test: Anti-alzheimer activity in amyloid beta(1 to 42)-induced ICR mouse model of cognitive impairment assessed as simplification of trajectories at 15 mg/kg, ig administered at days 2 to 14 by Morris water maze test; type: functional, organism-based
Outline: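 ICR mice, n = 8 per group. Aggregated Aβ1-42 (5 mM DMSO stock incubated 24 h at 37 °C in saline at 2 mg/mL) given 10 μg per mouse icv on day 1; saline icv for sham. Compound 15 mg/kg intragastric on days 2−14; donepezil reference. Morris water maze training days 9−13, probe trial day 14; tracks recorded; mean ± SD.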

[18] = AUC (0 to t) in ICR mouse brain at 10 mg/kg, po measured upto 240 mins; type: ADME, organism-based; design: route oral, dose 10 mg/kg, time <=240; outline: as §3
[19] = Half life in overnight fasted Sprague-Dawley rat at 10 mg/kg, iv measured upto 1440 mins by LC/MS/MS analysis; type: ADME, organism-based; conditions: in vivo; outline: as §2
[20] = MRT (0 to infinity) in overnight fasted Sprague-Dawley rat at 10 mg/kg, iv measured upto 1440 mins by LC/MS/MS analysis; type: ADME, organism-based; conditions: in vivo; outline: as §2
[21] = Ratio of AUC in brain to plasma of ICR mouse at 10 mg/kg, po measured upto 240 mins; type: ADME, organism-based; conditions: read-out: Ratio AUC; outline: as §3
[22] = system: L02; test: Cytotoxicity against human L02 cells assessed as survival rate at 100 uM incubated for 24 hrs by MTT assay; type: functional; outline: as §4
[23] = Toxicity in ICR mouse assessed as increase in body weight administered for 14 days and measured daily; conditions: in vivo, 15 mg/kg, 336 h

## Nc1nonc1-c1nc2ccccc2n1CC(=O)Nc1cnc2ccccc2c1
[1]
  Activity: Active
[2]
  MRT inf: 11.6 h
[3]
  Kp at 4 h: 0.24
[4]
  Activity: Non-Toxic
[5]
  IC50: 84.3 µM
[6]
  Kp at 1 h: 5.05
[7]
  Papp at 18 h, 100 ug/ml: 4.45 ×10⁻⁶ cm/s
[8]
  Activity: Active
[9]
  Tmax: 1.02 min
[10]
  bioavailability: 73.4%
[11]
  Activity: Active
[12]
  Activity: Active
[13]
  Kp at 0.5 h: 1.54
[14]
  AUC: 1092.11 ng·h/mL
[15]
  Cmax: 12.1 ng/mL
[16]
  Tmax: 9.5 h
[17]
  Activity: Active
[18]
  AUC(0-t) at 4 h: 34.1 ng·h/mL
[19]
  half-life: 8.87 h
[20]
  MRT inf: 14.1 h
[21]
  Kp at 4 h: 0.36
[22]
  Activity: 70.64%
[23]
  Activity: Toxic
